# PMC12199099 (British Journal of Clinical Pharmacology, 2025)
# Values joined by “and” are separate entries in the source; they are usually repeats but may differ in a detail not shown here. Equal entries are not always repeated.
# What was measured:
# [1] = humans, cited from earlier work
# [2] = test system: R/R MCL; assay: Exposure-efficacy; type: in vivo, human; settings: for relationship between exposures and efficacy endpoints (BOR and SPD): Chinese patients with R/R MCL (n = 34), 100 mg BID
# Procedure, shortened: (§1)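 Chinese pivotal phase 1/2 study (MCL n = 34; CLL n = 60). Per-patient acalabrutinib, ACP-5862 and total active moiety AUC_24h,ss and C_max,ss were taken from pop-PK post hoc estimates. Total active moiety was adjusted for BTK potency and protein binding. Best overall response was assessed by an independent review committee: CR/PR/SD/PD for MCL, PR/PRL/SD for CLL/SLL. SPD change from baseline was also scored. Analysis was graphical plus logistic regression.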
# [3] = Population pharmacokinetic; type: in vivo, human; settings: for geometric mean AUC24h,ss higher in Chinese patients than in White patients / geometric mean C max,ss higher in Chinese patients than in White patients: 100 mg BID, empirical Bayes estimates, Chinese n = 105, White n = 512
# Procedure, shortened: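 Pooled plasma acalabrutinib/ACP-5862 data from 14 trials, with China study intensive and sparse schedules, were fitted to the existing model. Parent: two-compartment, five transit compartments. Metabolite: two-compartment, formation fixed at 0.4 CL/F. BOV was on MTT and F1; BSV on clearances and volumes. Race (East Asian vs non-East Asian), PPI, ECOG and health status were tested as proportional shifts. Estimation used NONMEM SAEM/IMP, with BLQ handled by M3.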
# [4] = used for total active concentration; cited from earlier work
# [5] = test system: BTK; settings: cited from earlier work
# [6] = test system: R/R CLL/SLL; assay: Exposure-efficacy; type: in vivo, human; settings: for relationship between exposures and efficacy endpoints (BOR and SPD): Chinese patients with R/R CLL/SLL (n = 60), 100 mg BID
# Procedure, shortened: as §1
# [7] = test system: CYP3A enzymes; settings: cited from earlier work
# [8] = test system: breast cancer‐resistance protein (BCRP); settings: cited from earlier work
# [9] = at a 400 mg daily dose; cited from earlier work
# [10] = radio-labelled dose, humans; cited from earlier work
# [11] = cited from earlier work
# [12] = test system: BTK; settings: 100 mg BID, clinical pharmacodynamic data; cited from earlier work
# [13] = cited from earlier work; remark: listed apart in the source
# [14] = type: in vivo, human; settings: noncompartmental analysis, patients with intensive PK sampling
# [15] = Exposure-safety; type: in vivo, human
# Procedure, shortened: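 Pooled seven studies (six global plus China; n = 476). Endpoints were incidence of grade ≥2 AEs, grade ≥3 AEs, and grade ≥2 AEs of clinical interest occurring in ≥5% of patients (MedDRA v21.1). Post hoc pop-PK steady-state exposures (acalabrutinib AUC_24h,ss primary) were related to AE incidence by graphical plots and logistic regression with 95% CI. Analysis was run for the global and Chinese populations.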
# [16] = Chinese R/R MCL, n = 34, 100 mg BID
# [17] = Chinese R/R CLL/SLL, n = 60, 100 mg BID
smiles,measurement,setting,value
CC#CC(=O)NCCCC(=O)c1nc(-c2ccc(C(=O)Nc3ccccn3)cc2)c2c(N)nccn12 [ACP‐5862],mean terminal half‐life,[1],6.6 h
same,relationship between exposures and efficacy endpoints (BOR and SPD),[2],flat relationships
same,"geometric mean AUC24h,ss higher in Chinese patients than in White patients",[3],28%
same,"geometric mean C max,ss higher in Chinese patients than in White patients",[3],28%
same,"CLM/F, apparent clearance of metabolite, estimate (RSE %)",[3]; final model fixed effect,21.5 (0.6) L/h
same,"QM/F, apparent intercompartmental clearance for metabolite, estimate (RSE %)",[3]; final model fixed effect,21.1 (2.9) L/h
same,"VcM/F, apparent volume of the central compartment for metabolite, estimate (RSE %)",[3]; final model fixed effect,24.3 (1.7) L
same,"VpM/F, apparent volume of the peripheral compartment for metabolite, estimate (RSE %)",[3]; final model fixed effect,90.9 (1.3) L
same,"BSV CLM/F, estimate (RSE %)",[3]; random effect,13.2 (18.7) L/h
same,"BSV QM/F, estimate (RSE %)",[3]; random effect,62.4 (13.8) L/h
same,"BSV VcM/F, estimate (RSE %)",[3]; random effect,37.4 (13.7) L
same,"BSV VpM/F, estimate (RSE %)",[3]; random effect,29.3 (18.8) L
same,free fraction (fu),[4],0.013
same,potency for BTK inhibition compared with acalabrutinib,[5],approximately 0.5 fold
same,relationship between exposures and efficacy endpoints (BOR and SPD),[6],flat relationships
CC#CC(=O)N1CCC[C@H]1c1nc(-c2ccc(C(=O)Nc3ccccn3)cc2)c2c(N)nccn12 [acalabrutinib],metabolism by CYP3A enzymes into ACP‐5862,[7],predominantly metabolized
same,median time to peak plasma concentration (T max),[1]; after oral administration,0.75 h
same,absolute bioavailability,[1],25%
same,mean steady‐state volume of distribution (Vss),[1],approximately 34 L
same,mean terminal half‐life,[1],1.4 h
same,"best overall response CR, number of patients",[2]; [16],12
same,"best overall response PD, number of patients",[2]; [16],4
same,"best overall response PR, number of patients",[2]; [16],16
same,"best overall response SD, number of patients",[2]; [16],1
same,relationship between exposures and efficacy endpoints (BOR and SPD),[2],flat relationships
same,BCRP substrate status,[8],substrate
same,"geometric mean AUC24h,ss higher in Chinese patients than in White patients",[3],28%
same,"geometric mean C max,ss higher in Chinese patients than in White patients",[3],28%
same,CL/F higher in healthy participants than in patients with B‐cell malignancies,[3]; covariate analysis,64.5%
same,Vp/F lower in healthy participants than in patients with B‐cell malignancies,[3]; covariate analysis,42.4%
same,"decrease in CL/F, ECOG performance status ≥2 compared with ECOG ≤1",[3]; covariate analysis,12.8%
same,reduction of F1 by PPIs,[3]; covariate analysis,30.7%
same,"CL/F, apparent clearance of parent drug, estimate (RSE %)",[3]; final model fixed effect,130.3 (0.4) L/h
same,"Ka, first‐order absorption rate constant, estimate (RSE %)",[3]; final model fixed effect,1.4 (6.6) h^−1
same,"MTT, mean transit time, estimate (RSE %)",[3]; final model fixed effect,0.4 (5) h
same,"Q/F, apparent intercompartmental clearance for parent drug, estimate (RSE %)",[3]; final model fixed effect,19.5 (1.3) L/h
same,"Vc/F, apparent volume of the central compartment for parent drug, estimate (RSE %)",[3]; final model fixed effect,28.8 (4.5) L
same,"Vp/F, apparent volume of the peripheral compartment for parent drug, estimate (RSE %)",[3]; final model fixed effect,105.6 (0.7) L
same,F higher in East Asian compared with non‐East Asian individuals,[3]; race covariate,23% and ~ 23%
same,Vp/F lower in East Asian compared with non‐East Asian individuals,[3]; race covariate,38%
same,"BOV F1, between‐occasion variability, estimate (RSE %)",[3]; random effect,52.9 (1.7)
same,"BOV MTT, between‐occasion variability, estimate (RSE %)",[3]; random effect,125 (2.2) h
same,"BSV CL/F, between‐subject variability, estimate (RSE %)",[3]; random effect,23.2 (5.6) L/h
same,"BSV Vc/F, estimate (RSE %)",[3]; random effect,306 (6.3) L
same,"BSV Vp/F, estimate (RSE %)",[3]; random effect,35.9 (6.9) L
same,"CL/F_ECOG2+, covariate effect of ECOG on CL/F, estimate (RSE %)",[3]; relative change (1 + estimate),−0.128 (43.9)
same,"CL/F_HEALTHGP, covariate effect of healthy individuals on CL/F, estimate (RSE %)",[3]; relative change (1 + estimate),0.645 (17.1)
same,"Vp/F_HEALTHGP, covariate effect of healthy individuals on Vp/F, estimate (RSE %)",[3]; relative change (1 + estimate),−0.424 (5.9)
same,maximum tolerated dose,[9],not observed
same,dose excreted as unchanged acalabrutinib in urine and faeces,[10],less than 2%
same,dose recovered in the faeces,[10],84%
same,dose recovered in the urine,[10],12%
same,"solubility, pH dependence",[11],solubility decreasing with increasing pH
same,BTK occupancy over 24 h,[12],maximal
same,incidence of atrial fibrillation and haemorrhage compared with ibrutinib,[13],lower incidence
same,AUC higher in Chinese participants than in White patients,[14],48%
same,"relationship of acalabrutinib AUC24h,ss with grade ≥2 or ≥3 adverse events","[15]; both Chinese patients and the overall population, 100–400 mg daily doses",flat relationship
same,"relationship between acalabrutinib AUC24h,ss and grade ≥3 AEs","[15]; overall population, 100 mg BID",flat relationship
same,"relationship between acalabrutinib AUC24h,ss and grade ≥2 and grade ≥3 AEs","[15]; overall population, logistic regression, daily doses 100 to 400 mg",no statistically significant relationship
same,"best overall response PR, number of patients",[6]; [17],50
same,"best overall response PRL, number of patients",[6]; [17],2
same,"best overall response SD, number of patients",[6]; [17],6
same,relationship between exposures and efficacy endpoints (BOR and SPD),[6],flat relationships
